Test results reported in ChEMBL document CHEMBL1144689, “Antileukemic activity of genistein, a major isoflavone present in soy products” (J Nat Prod, 2008).
Calls of active or inactive are those of the source. No cut-off for these calls is given here.

What was measured:
L1210 [1] = assay: Antileukemic activity against mouse L1210 cells at 20 uM after 12 hrs by clonogenic assay; type: functional
How it was run: (§1)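 Murine L1210 cells cultured in RPMI-1640 with 5% heat-inactivated FCS and 6 µM 2-mercaptoethanol. Log-phase cells at 2 × 10^4 cells/mL exposed to 1–20 µM for 12, 24 or 48 h, then drug removed by centrifugation. 100 cells plated in 0.45% soft agar with 10% serum. Colonies >50 cells counted at day 7. Result as % relative to untreated control. Triplicate, three repeats, mean ± SEM.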

L1210 [2] = assay: Antileukemic activity against mouse L1210 cells after 24 hrs by clonogenic assay; type: functional; conditions: L1210, 24 h, read-out: LC50 (the source's name)
How it was run: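 Murine L1210 grown in RPMI-1640 with 5% heat-inactivated FCS and 6 µM 2-mercaptoethanol. Log-phase cells at 2 × 10^4 cells/mL exposed to 1–20 µM for 24 h. Drug removed by centrifugation. 100 cells plated in 0.45% soft agar with 10% serum for 7 days, and colonies (>50 cells) counted. Loss is relative to untreated control. Triplicates, three experiments, mean ± SEM.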

L1210 [3] = assay: Growth inhibition of mouse L1210 cells at 20 uM after 24 hrs; type: functional; conditions: L1210, 24 h, read-out: GI
How it was run: (§2)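 For L1210 (RPMI-1640, 5% heat-inactivated FCS, 6 µM 2-mercaptoethanol), log-phase cultures at 2 × 10^4 cells/mL were given 1–20 µM for 12, 24 or 48 h. Coulter particle counter counts were expressed as % growth inhibition versus untreated control. IG50 was taken at 24 h. Triplicate, three repeats, mean ± SEM.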

MOLT-3 [4] = assay: Growth inhibition of human MOLT3 cells at 2 uM after 48 hrs; type: functional; conditions: MOLT-3, 48 h, read-out: GI
How it was run: (§3)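 Human leukemic cells (RPMI-1640, 10% heat-inactivated FBS), log phase, seeded at 2 × 10^4 cells/mL. Exposed to 1, 2, 5, 10 or 20 µM (DMSO stock). Cell number counted with a Coulter particle counter at 48 h. Growth inhibition as % of untreated control. IG50 is the concentration giving 50% inhibition. Triplicate, three repeats, mean ± SEM.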

Raji [5] = assay: Growth inhibition of human Raji cells at 5 uM after 48 hrs; type: functional; conditions: read-out: GI; how it was run: as §3
HL-60 = assay: Growth inhibition of human HL60 cells at 5 uM after 48 hrs; type: functional; conditions: HL-60, 48 h, read-out: GI; how it was run: as §3
[6] = Growth inhibition of human KG1a cells after 48 hrs; type: functional, KG-1a; how it was run: as §3
Raji [7] = assay: Growth inhibition of human Raji cells after 48 hrs; type: functional; how it was run: as §3
L1210 [8] = assay: Growth inhibition of mouse L1210 cells at 1 uM after 48 hrs; type: functional; conditions: L1210, 48 h, read-out: GI; how it was run: as §2
L1210 [9] = assay: Antileukemic activity against mouse L1210 cells at 5 uM after 24 hrs by clonogenic assay; type: functional; how it was run: as §1
L1210 [10] = assay: Growth inhibition of mouse L1210 cells at 2 uM after 24 hrs; type: functional; conditions: L1210, 24 h, read-out: GI; how it was run: as §2
Raji [11] = assay: Antileukemic activity against human Raji cells after 24 hrs by clonogenic assay; type: functional; conditions: read-out: LC50 (the source's name)
How it was run: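 Log-phase cells seeded at 2 × 10^4 cells/mL in RPMI-1640 with 10% heat-inactivated FBS at 37 °C, 5% CO2, then exposed 24 h to 1–20 µM (DMSO stock). Drug washed out by centrifugation. 100 cells plated in 0.45% soft agar with 20% serum for 15 days, and colonies (>50 cells) counted. Loss of clonogenicity is relative to untreated control. Triplicates, repeated three times, mean ± SEM. LC50 read from the dose curve.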

L1210 [12] = assay: Growth inhibition of mouse L1210 cells at 1 uM after 12 hrs; type: functional; conditions: L1210, 12 h, read-out: GI; how it was run: as §2
Raji [13] = assay: Antileukemic activity against human Raji cells at >2 uM after 24 hrs by clonogenic assay; type: functional
How it was run: (§4)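 Log-phase cells at 2 × 10^4 cells/mL in RPMI-1640 with 10% heat-inactivated FBS, 37 °C, 5% CO2. Drug (DMSO stock) at 1, 2, 5, 10 or 20 µM for 24 h, removed by centrifugation. 100 cells plated in 0.45% soft agar with 20% serum. Colonies >50 cells counted after 15 days. Loss of clonogenicity as % of untreated control. Triplicate, three repeats, mean ± SEM.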

[14] = Growth inhibition of human KG1a cells at 5 uM after 48 hrs; type: functional; conditions: KG-1a; how it was run: as §3
L1210 [15] = assay: Antileukemic activity against mouse L1210 cells at 20 uM after 24 hrs by clonogenic assay; type: functional; how it was run: as §1
L1210 [16] = assay: Antileukemic activity against mouse L1210 cells at 1 uM after 12 hrs by clonogenic assay; type: functional; how it was run: as §1
L1210 [17] = assay: Antileukemic activity against mouse L1210 cells at 5 uM after 48 hrs by clonogenic assay; type: functional; how it was run: as §1
L1210 [18] = assay: Induction of p15CDKN2B re-expression in mouse L1210 cells at 1 to 20 uM after 24 hrs by RT-PCR; type: functional, cell-based
How it was run: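 Murine L1210 cells exposed to 1–20 µM for 24 h. RNA analysed by RT-PCR for p15CDKN2B, with 18S rRNA as reference. Cycle number set within the exponential phase. Products run on 2% agarose and stained with ethidium bromide. Repeated twice.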

L1210 [19] = assay: Antileukemic activity against mouse L1210 cells at 20 uM after 48 hrs by clonogenic assay; type: functional; how it was run: as §1
L1210 [20] = assay: Growth inhibition of mouse L1210 cells at 10 uM after 12 hrs; type: functional; conditions: L1210, 12 h, read-out: GI; how it was run: as §2
MOLT-3 [21] = assay: Growth inhibition of human MOLT3 cells after 48 hrs; type: functional; how it was run: as §3
L1210 [22] = assay: Antileukemic activity against mouse L1210 cells at 1 uM after 48 hrs by clonogenic assay; type: functional; how it was run: as §1
L1210 [23] = assay: Antileukemic activity against mouse L1210 cells at 10 uM after 12 hrs by clonogenic assay; type: functional; how it was run: as §1
MOLT-3 [24] = assay: Antileukemic activity against human MOLT3 cells at 1 uM after 24 hrs by clonogenic assay; type: functional; how it was run: as §4
L1210 [25] = assay: Growth inhibition of mouse L1210 cells at 5 uM after 48 hrs; type: functional; conditions: L1210, 48 h, read-out: GI; how it was run: as §2

O=c1c(-c2ccc(O)cc2)coc2cc(O)cc(O)c12 [GENISTEIN]
Activity (L1210 [1]): 100%
CC50 (L1210 [2]): 6.5 µM
inhibition of growth at 20 µM (L1210 [3]): 66.7%
inhibition of growth at 2 µM (MOLT-3 [4]): > 10%
inhibition of growth at 5 µM (Raji [5]): > 10%
inhibition of growth at 5 µM (HL-60): > 10%
IG50 [6]: 23 µM
IG50 (Raji [7]): 18.6 µM
inhibition of growth at 1 µM (L1210 [8]): 13.2%
Activity (L1210 [9]): 16%
inhibition of growth at 2 µM (L1210 [10]): 11.4%
CC50 (Raji [11]): 13.7 µM
inhibition of growth at 1 µM (L1210 [12]): 3.2%
Activity (Raji [13]): >10%
inhibition at 5 µM [14]: > 10%
Activity (L1210 [15]): 97%
Activity (L1210 [16]): 11%
Activity (L1210 [17]): 32.9%
Activity (L1210 [18]): Active
Activity (L1210 [19]): 99.7%
inhibition of growth at 10 µM (L1210 [20]): 23.8%
IG50 (MOLT-3 [21]): 12.7 µM
Activity (L1210 [22]): 11.9%
Activity (L1210 [23]): 94%
Activity (MOLT-3 [24]): >10%
inhibition of growth at 5 µM (L1210 [25]): 55.9%
